ChEMBL document CHEMBL5678817, “FTBMT, a Novel and Selective GPR52 Agonist, Demonstrates Antipsychotic-Like and Procognitive Effects in Rodents, Revealing a Potential Therapeutic Agent for Schizophrenia” (J Pharmacol Exp Ther, 2017)
Active and inactive are the calls of the source. No cut-off for these calls is given here.

Legend:
[1] = target: B1 bradykinin receptor (Homo sapiens) (UniProt P46663); assay: Inhibition of Bradykinin B1 receptor (unknown origin) at 10 uM relative to control
In short: (§1)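 Single-point screen at 10 μM across receptor, ion channel and enzyme binding or activity assays. Expressed as percent inhibition versus control; negative values denote stimulation.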

[2] = target: Gastrin/cholecystokinin type B receptor (Homo sapiens) (UniProt P32239); assay: Inhibition of CCK2 receptor (unknown origin) at 10 uM relative to control; in short: as §1
Gastrin/cholecystokinin type B receptor (Homo sapiens), sequence (P32239 whole entry): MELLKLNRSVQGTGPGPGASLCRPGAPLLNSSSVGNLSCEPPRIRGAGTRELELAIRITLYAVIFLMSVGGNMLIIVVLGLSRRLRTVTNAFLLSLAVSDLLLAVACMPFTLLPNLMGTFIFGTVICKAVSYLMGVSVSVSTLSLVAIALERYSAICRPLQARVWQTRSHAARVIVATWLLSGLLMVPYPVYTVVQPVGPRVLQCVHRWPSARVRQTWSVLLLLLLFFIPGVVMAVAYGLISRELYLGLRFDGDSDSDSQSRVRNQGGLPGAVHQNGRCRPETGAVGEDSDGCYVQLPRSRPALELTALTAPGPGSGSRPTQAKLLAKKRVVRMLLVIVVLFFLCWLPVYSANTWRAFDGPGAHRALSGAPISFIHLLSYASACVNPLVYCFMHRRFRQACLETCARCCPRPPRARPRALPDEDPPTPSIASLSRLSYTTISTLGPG

[3] = organism: Homo sapiens; assay: Inhibition of Ca2+ ATPase (unknown origin) at 10 uM relative to control; in short: as §1
[4] = tested on: Mus musculus; assay: Antipsychotic activity in C57BL/6N mouse assessed as increase in c-fos positive cells in nucleus accumbens at 30 mg/kg, po measured for 2 hrs by immunohistochemistry analysis; format: functional, organism-based
[5] = target: Prostaglandin G/H synthase 1 (Homo sapiens) (UniProt P23219); assay: Inhibition of COX-1 (unknown origin) at 10 uM relative to control; in short: as §1
Prostaglandin G/H synthase 1 (Homo sapiens), sequence (P23219 whole entry): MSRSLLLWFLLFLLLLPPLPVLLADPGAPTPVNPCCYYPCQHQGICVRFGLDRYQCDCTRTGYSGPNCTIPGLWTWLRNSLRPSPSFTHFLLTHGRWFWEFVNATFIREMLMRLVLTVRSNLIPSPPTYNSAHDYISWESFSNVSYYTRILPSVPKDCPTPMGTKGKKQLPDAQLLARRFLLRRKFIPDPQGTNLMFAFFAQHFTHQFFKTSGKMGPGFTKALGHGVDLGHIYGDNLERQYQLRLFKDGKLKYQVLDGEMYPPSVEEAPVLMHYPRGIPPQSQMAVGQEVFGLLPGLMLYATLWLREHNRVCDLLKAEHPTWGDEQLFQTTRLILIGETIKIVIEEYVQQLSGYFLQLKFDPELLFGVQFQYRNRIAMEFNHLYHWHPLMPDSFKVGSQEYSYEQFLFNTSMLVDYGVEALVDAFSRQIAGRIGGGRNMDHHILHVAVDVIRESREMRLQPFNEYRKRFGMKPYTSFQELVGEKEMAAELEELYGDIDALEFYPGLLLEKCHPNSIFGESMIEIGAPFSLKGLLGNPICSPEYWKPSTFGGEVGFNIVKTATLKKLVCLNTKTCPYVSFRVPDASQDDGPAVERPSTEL

[6] = target: Serotonin 3 (5-HT3) receptor (Homo sapiens) (UniProt P46098+A5X5Y0+O95264+Q70Z44+Q8WXA8); assay: Inhibition of Serotonin 5-HT3 receptor (unknown origin) at 10 uM relative to control; format: protein-complex assay
In short: (§2)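 Part of a 98-target external biochemical selectivity panel that used radioligand/receptor binding-type assays. Compound tested once at 10 µM. Results are reported as % inhibition versus control; negative values mean stimulation of receptor activity.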

[7] = target: Vasopressin V1a receptor (Homo sapiens) (UniProt P37288); assay: Inhibition of Vasopressin V1A receptor (unknown origin) at 10 uM relative to control
Vasopressin V1a receptor (Homo sapiens), sequence (P37288 whole entry, looked up): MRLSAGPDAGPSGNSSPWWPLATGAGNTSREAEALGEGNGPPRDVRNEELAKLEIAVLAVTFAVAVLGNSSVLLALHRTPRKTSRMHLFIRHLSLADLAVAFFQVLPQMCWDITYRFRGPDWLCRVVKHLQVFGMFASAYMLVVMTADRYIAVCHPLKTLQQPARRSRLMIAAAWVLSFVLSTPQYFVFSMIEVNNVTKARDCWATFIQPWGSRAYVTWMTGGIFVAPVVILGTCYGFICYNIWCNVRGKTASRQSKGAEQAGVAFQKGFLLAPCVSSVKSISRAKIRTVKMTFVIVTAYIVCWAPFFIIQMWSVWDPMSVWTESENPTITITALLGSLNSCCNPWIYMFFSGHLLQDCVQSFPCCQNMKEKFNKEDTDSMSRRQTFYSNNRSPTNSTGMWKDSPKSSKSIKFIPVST
In short: (§3)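 Binding and enzyme panel run by an outside contractor against receptors, ion channels and enzymes. Each assay used a single 10 μM test concentration, and results are expressed as percent inhibition. A negative value means stimulation of receptor activity or activation of enzyme activity.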

[8] = target: Adenosine receptor A2a (Homo sapiens) (UniProt P29274); assay: Inhibition of Adenosine A2A receptor (unknown origin) at 10 uM relative to control; in short: as §1
Adenosine receptor A2a (Homo sapiens), sequence (P29274 whole entry): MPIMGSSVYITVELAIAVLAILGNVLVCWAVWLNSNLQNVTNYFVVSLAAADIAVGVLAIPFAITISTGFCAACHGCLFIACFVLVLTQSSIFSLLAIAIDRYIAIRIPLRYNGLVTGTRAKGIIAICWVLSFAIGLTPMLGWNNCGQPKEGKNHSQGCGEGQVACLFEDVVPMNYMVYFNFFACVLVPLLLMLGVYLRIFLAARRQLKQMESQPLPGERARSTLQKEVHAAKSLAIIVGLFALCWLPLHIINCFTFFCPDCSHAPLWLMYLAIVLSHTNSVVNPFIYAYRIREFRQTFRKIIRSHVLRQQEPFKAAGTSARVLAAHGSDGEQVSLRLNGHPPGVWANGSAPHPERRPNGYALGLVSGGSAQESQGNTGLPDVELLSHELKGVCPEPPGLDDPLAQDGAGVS

[9] = target: Neuromedin-K receptor (Homo sapiens) (UniProt P29371); assay: Inhibition of Tachykinin NK3 receptor (unknown origin) at 10 uM relative to control; in short: as §3
Neuromedin-K receptor (Homo sapiens), sequence (P29371 whole entry): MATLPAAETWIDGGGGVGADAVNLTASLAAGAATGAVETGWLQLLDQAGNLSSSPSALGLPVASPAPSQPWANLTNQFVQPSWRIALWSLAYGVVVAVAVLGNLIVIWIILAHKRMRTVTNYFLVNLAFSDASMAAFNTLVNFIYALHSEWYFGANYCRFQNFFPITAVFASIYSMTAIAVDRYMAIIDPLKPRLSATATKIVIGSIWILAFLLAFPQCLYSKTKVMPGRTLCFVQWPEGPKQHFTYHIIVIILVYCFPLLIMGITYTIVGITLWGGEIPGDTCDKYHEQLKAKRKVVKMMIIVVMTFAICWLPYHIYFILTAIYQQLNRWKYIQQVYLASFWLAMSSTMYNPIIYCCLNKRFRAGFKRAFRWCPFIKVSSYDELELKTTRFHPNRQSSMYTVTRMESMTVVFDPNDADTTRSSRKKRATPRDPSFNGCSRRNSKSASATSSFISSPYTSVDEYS

[10] = tested on: Mus musculus; assay: Antipsychotic activity in C57BL/6N mouse assessed as increase in c-fos positive cells in medial prefrontal cortex at 30 mg/kg, po measured for 2 hrs by immunohistochemistry analysis; format: functional, organism-based
[11] = tested on: Mus musculus; assay: Pro-cognitive activity in C57BL/6N mouse assessed as increase in Egr-2 gene expression in hippocampus at 3 to 30 mg/kg, po […]; format: functional, organism-based; conditions: dose 3-30 mg/kg
[12] = target: Sodium-dependent serotonin transporter (Homo sapiens) (UniProt P31645); assay: Inhibition of SERT receptor (unknown origin) at 10 uM relative to control; in short: as §2
[13] = organism: Homo sapiens; assay: Inhibition of Sigma receptor (unknown origin) at 10 uM relative to control; in short: as §2
[14] = target: Phosphodiesterase 6 (Homo sapiens) (UniProt Q13956+P18545+P35913+O43924+P16499+P51160); assay: Inhibition of PDE6 (unknown origin) at 10 uM relative to control; format: protein assay
In short: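 Enzyme activity assays from the same 98-target biochemical panel. Single test concentration of 10 µM. Read-out is % inhibition of enzyme activity relative to control; negative percentages indicate activation of the enzyme.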

[15] = tested on: Mus musculus; assay: Pro-cognitive activity in GPR52 knockout C57BL/6N mouse assessed as increase in c-fos gene expression in hippocampus at 30 mg/kg, po measured after 2 hrs […]; format: functional, organism-based
[16] = target: D(4) dopamine receptor (Homo sapiens) (UniProt P21917); assay: Inhibition of Dopamine D4 receptor (unknown origin) at 10 uM relative to control; in short: as §2
D(4) dopamine receptor (Homo sapiens), sequence (P21917 whole entry): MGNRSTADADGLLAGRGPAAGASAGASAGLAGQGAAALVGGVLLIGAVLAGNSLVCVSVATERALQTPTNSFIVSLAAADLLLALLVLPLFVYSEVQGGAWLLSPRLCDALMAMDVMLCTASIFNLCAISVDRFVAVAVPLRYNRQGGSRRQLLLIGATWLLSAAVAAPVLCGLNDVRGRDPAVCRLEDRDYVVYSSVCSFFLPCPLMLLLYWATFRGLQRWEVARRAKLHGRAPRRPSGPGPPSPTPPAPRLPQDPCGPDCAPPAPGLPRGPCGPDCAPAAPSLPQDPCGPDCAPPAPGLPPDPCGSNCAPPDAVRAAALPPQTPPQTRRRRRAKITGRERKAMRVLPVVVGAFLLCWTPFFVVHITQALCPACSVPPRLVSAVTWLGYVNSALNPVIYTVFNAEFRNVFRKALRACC

[17] = target: Progesterone receptor (Homo sapiens) (UniProt P06401); assay: Inhibition of Progesterone receptor (unknown origin) at 10 uM relative to control; in short: as §2
[18] = target: Cholecystokinin receptor type A (Homo sapiens) (UniProt P32238); assay: Inhibition of CCK1 receptor (unknown origin) at 10 uM relative to control; in short: as §1
[19] = tested on: Rattus norvegicus; assay: Pro-cognitive activity in Long-Evans rat assessed as discrimination index at 3 to 10 mg/kg, po measured after 3 mins by NORT test; format: functional, organism-based; conditions: dose 3-10 mg/kg
In short: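 Male Long-Evans rats (7 weeks) were habituated to a 40 × 40 × 50 cm box for 10 min. The acquisition trial was 3 min with two identical objects. Oral dosing at 3 or 10 mg/kg followed immediately after acquisition. The 3-min retention trial, with one familiar and one novel object, ran 48 h later. Exploration was hand-scored by a blinded scorer, and NDI = novel/total × 100. n = 10.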

[20] = tested on: Mus musculus; assay: Antipsychotic activity in po dosed ICR mouse assessed as inhibition of MK-801-induced hyperactivity pretreated with compound for 1 hr followed by MK-801 addition and measured after 90 mins; format: functional, organism-based; conditions: dose 3-30 mg/kg, time 150.0 min
In short: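 Male ICR mice (7–8 weeks) habituated >60 min in individual cages with activity monitors. Oral dosing at 3–30 mg/kg or vehicle 60 min before MK-801 (0.2 mg/kg s.c.) or vehicle. Activity counted for 60 min pretreatment and 90 min after MK-801; n = 9–10.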

[21] = organism: Homo sapiens; assay: Inhibition of Nicotinic acetylcholine receptor (unknown origin) at 10 uM relative to control; in short: as §2
[22] = target: Xanthine oxidase (xanthine dehydrogenase/oxidase) (Homo sapiens, UniProt P47989); assay: Inhibition of Xanthine oxidase (unknown origin) at 10 uM relative to control; in short: as §3
Xanthine oxidase (xanthine dehydrogenase/oxidase), sequence (P47989 whole entry): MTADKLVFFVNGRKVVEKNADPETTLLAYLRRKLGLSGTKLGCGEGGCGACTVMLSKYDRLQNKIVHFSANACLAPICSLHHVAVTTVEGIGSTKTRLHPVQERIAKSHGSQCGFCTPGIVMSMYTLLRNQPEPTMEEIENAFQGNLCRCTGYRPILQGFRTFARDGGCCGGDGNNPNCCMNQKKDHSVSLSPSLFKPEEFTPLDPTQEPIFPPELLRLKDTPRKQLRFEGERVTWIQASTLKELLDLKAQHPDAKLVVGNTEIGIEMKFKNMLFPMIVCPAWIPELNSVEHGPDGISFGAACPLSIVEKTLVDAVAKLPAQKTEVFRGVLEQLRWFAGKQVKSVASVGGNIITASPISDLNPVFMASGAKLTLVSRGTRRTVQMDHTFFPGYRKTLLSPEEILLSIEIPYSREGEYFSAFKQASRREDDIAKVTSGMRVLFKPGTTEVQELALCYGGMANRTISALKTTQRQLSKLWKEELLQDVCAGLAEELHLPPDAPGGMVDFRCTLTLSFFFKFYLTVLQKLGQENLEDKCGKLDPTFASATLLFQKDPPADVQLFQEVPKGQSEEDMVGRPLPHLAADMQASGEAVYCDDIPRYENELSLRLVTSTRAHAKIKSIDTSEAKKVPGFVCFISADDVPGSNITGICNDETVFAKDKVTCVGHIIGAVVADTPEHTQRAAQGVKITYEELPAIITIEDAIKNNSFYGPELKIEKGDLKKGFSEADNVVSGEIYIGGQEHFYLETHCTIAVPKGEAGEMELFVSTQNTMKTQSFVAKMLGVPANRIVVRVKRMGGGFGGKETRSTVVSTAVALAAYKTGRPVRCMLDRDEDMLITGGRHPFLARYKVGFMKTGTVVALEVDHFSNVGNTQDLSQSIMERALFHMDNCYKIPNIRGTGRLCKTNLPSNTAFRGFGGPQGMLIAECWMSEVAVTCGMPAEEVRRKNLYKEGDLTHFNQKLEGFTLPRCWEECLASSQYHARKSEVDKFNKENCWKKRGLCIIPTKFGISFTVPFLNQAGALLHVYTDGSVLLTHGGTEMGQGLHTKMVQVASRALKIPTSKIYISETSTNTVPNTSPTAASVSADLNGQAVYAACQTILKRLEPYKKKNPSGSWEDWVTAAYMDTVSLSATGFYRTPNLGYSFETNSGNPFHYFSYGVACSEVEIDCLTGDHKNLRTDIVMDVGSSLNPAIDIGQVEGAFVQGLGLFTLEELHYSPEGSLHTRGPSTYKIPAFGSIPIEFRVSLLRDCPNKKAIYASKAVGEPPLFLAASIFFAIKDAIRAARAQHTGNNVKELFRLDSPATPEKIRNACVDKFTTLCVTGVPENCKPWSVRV

[23] = target: GABA-A receptor; anion channel (Homo sapiens) (UniProt P14867+P47870+P18507+P28472+P48169+Q99928+Q9UN88+P34903+O00591+O14764+Q8N1C3+P18505+P78334+P47869+P31644+Q16445); assay: Inhibition of GABAA receptor (unknown origin) at 10 uM in presence of flunitrazepam relative to control; format: protein-complex assay; in short: as §2
[24] = target: Carbonic anhydrase 2 (Homo sapiens) (UniProt P00918); assay: Inhibition of Carbonic anhydrase II (unknown origin) at 10 uM relative to control; in short: as §1
[25] = tested on: Mus musculus; assay: Antipsychotic activity in C57BL/6N mouse assessed as increase in c-fos mRNA expression at 3 to 100 mg/kg, po measured for 1 hr by qPCR analysis; format: functional, organism-based; conditions: dose 3-100 mg/kg
In short: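 Mice dosed orally at 3–100 mg/kg or vehicle. Tissues taken 1 h post-dose, NAc shell and striatum dissected, frozen on dry ice. IEG mRNA quantified by qPCR (absolute or ΔΔCt); n = 5–6; mean ± SEM.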

[26] = target: G protein-coupled receptor 52 (Rattus norvegicus) (UniProt A0A8I5ZQK1); assay: Agonist activity at rat GPR52 expressed in CHO cells assessed as increase in intracellular cAMP level upto 10 uM incubated for 30 mins by Alphascreen assay; format: cell-based
G protein-coupled receptor 52 (Rattus norvegicus), sequence (A0A8I5ZQK1 as listed by the source): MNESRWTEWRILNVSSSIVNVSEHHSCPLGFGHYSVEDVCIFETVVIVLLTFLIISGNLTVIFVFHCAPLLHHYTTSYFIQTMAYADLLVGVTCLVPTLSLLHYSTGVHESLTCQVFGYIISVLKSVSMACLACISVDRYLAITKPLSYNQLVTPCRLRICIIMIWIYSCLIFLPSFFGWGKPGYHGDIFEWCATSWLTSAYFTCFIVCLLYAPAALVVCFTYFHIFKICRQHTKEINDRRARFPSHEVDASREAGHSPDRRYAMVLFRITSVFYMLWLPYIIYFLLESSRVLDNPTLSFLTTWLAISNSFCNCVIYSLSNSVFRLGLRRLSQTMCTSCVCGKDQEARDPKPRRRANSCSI
In short: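 CHO cells stably expressing human, mouse or rat GPR52, plus naïve CHO cells, at 10,000 cells/well. Stimulated in cAMP assay buffer for 30 min at 37 °C. Intracellular cAMP read by AlphaScreen.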

B1 bradykinin receptor (Homo sapiens), sequence (P46663 whole entry): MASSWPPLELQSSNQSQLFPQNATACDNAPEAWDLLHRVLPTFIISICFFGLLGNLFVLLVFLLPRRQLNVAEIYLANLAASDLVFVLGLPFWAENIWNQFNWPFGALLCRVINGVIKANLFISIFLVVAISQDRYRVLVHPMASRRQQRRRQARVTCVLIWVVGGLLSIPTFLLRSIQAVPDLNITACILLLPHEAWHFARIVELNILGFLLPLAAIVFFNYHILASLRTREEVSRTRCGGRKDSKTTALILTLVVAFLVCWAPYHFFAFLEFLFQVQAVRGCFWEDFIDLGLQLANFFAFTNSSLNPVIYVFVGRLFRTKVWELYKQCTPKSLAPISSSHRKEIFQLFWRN

## Cc1cc(-n2nc(Cc3cc(F)cc(C(F)(F)F)c3)nc2C)ccc1C(N)=O [TP-024]
[1]
  inhibition: -5%
[2]
  inhibition: 0%
[3]
  inhibition: -1%
[4]
  Activity: Active
[5]
  inhibition: -1%
[6]
  inhibition: 10%
[7]
  inhibition: 14%
[8]
  inhibition: 0%
[9]
  inhibition: 20%
[10]
  Activity: Active
[11]
  Activity: Active
[12]
  inhibition: 8%
[13]
  inhibition: 28%
[14]
  inhibition: 17%
[15]
  Activity: inactive
[16]
  inhibition: 3%
[17]
  inhibition: 4%
[18]
  inhibition: 6%
[19]
  Activity: Active
[20]
  Activity: Dose-Dependent Effect
[21]
  inhibition: -2%
[22]
  inhibition at 10 µM: 10%
[23]
  inhibition: 6%
[24]
  inhibition: 4%
[25]
  Activity: Active
[26]
  Activity: inactive
